Assay outcomes deposited in PubChem by Broad Institute.
This is a sample that favours compounds with a hit; in the whole collection about 2.2% have one here.
ERp5 block = ERp5 (human) disulfide isomerase inhibition; inhibition, % at 9.99 µM; ERp5 insulin aggregation, absorbance 650 nm, 90 min; AID 651711; 350,000 tested, 0.05% active;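 active = mean replicate inhibition above about 25%, with every replicate also reaching it, limit read from the data, passing the limit was not always enough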
Target sequence (Q15084 whole entry, looked up): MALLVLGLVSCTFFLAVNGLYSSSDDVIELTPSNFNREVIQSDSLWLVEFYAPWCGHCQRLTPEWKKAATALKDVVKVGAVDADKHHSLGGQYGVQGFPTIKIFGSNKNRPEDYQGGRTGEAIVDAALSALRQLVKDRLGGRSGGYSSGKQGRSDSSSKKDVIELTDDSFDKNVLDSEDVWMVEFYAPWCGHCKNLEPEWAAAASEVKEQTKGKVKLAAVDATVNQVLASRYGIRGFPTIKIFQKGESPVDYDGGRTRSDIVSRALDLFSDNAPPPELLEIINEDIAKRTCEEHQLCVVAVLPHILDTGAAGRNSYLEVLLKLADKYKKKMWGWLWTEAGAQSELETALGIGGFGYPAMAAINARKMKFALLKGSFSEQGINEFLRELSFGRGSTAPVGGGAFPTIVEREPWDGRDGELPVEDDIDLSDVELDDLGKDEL
FN deposit inh = fibronectin deposition inhibition | AH1F fibroblasts, Alexa488-fibronectin deposition fluorescence, overnight | inhibition, % at 12.6 µM | 350,000 tested, 0.086% active;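 active = mean inhibition across replicates of 30% or more, regardless of how many single replicates reach that level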
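Assay system: AH1F fibroblasts / Quantity: 10000 cells per well / Medium: DMEM plus 2% serum, read in PBS / Reagent: labelled fibronectin 24 nM / Dosing: single dose, pinned / Times: 1 h cell attachment, overnight exposure to compound and label / Signal: fluorescence, ex 485 nm, em 525 nm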
PvdQ inh = P. aeruginosa PvdQ acylase inhibition; purified PvdQ acylase, fluorescence plate reader; 340,000 tested, 0.063% active; inhibition, % at 10 µM; in the data active = inhibition above about 30%, passing the limit was not always enough
Ecoli rRNA inh = inhibits bacterial ribosomal RNA function over humanized ribosomes | E. coli WT GFP vs humanized-ribosome RFP mutants, fluorescence, 24 h; stronger effect = lower value; DMSO median 0, no signal -100 | GFP signal change (wild-type ribosome), % (no concentration beside the values) | 350,000 tested, 1.6% active | AID 720706;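 active = significant combined selectivity score with lowered wild-type GFP, culture density cut under 30%, mutant RFP and density less affected; inactive = any of these conditions unmet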
PDI turbidity = inhibitors of human protein disulfide isomerase; P07237; PDI insulin aggregation turbidity, A650, 90 min; inhibition, % at 10 µM; 350,000 tested, 0.052% active;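 active = mean inhibition across replicates of 30% or more, whatever share of single replicates reach that level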
HIV Env fusion = inhibitors of HIV Env-mediated cell fusion. HeLa-JRFL Env/CEM21 cell fusion, luciferase. inhibition, % at 12.3 µM. 360,000 tested, 1.1% active. AID 651610;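 active = mean replicate inhibition score of at least 50 and every replicate individually at or above 50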
A number is an active result; - = inactive; . = no result given; [ ] = another dose, or the depositor's remark.

SMILES	ERp5 block	FN deposit inh	PvdQ inh	Ecoli rRNA inh	PDI turbidity	HIV Env fusion
CCC1CCCCN1S(=O)(=O)c1ccc(NC(=O)c2ccncc2)cc1 (stereo unspecified)	-	.	-	-	-	62.6
C[C@@H]1CN([C@H](C)CO)C(=O)c2cc(NC(=O)Nc3cccc4ccccc34)ccc2O[C@@H](C)CCCCO[C@@H]1CN(C)C(=O)c1ccccc1	-	.	.	-	.	-
COc1cc2nc(Nc3ccc(F)cc3)nc(N)c2cc1OC	-	-	-	-16	-	-
CC(C)c1ccc(-c2csc3ncnc(N4CCN(C)CC4)c23)cc1	-	-	-	-27.7	-	-
COc1cccc(C(=O)CC(C#N)c2ccc(F)cc2)c1 (stereo unspecified)	-	.	69	-	-	.
CCOc1ccc(NC(=O)c2ccc(CNc3c(NC4CCCCC4)c(=O)c3=O)cc2)cc1	-	33	-	-	-	-
COCC(=O)N(C)C[C@H]1Oc2cc(C3=CCCCC3)ccc2S(=O)(=O)N([C@H](C)CO)C[C@H]1C	-	.	.	-	.	-
O=C(Nc1ccc(F)c(Cl)c1)c1cc(C2CCCN(S(=O)(=O)c3ccccc3)C2)on1 (stereo unspecified)	-	-	.	-	-	-
Cc1noc(C)c1S(=O)(=O)Nc1ccc2c(c1)C(=O)N([C@H](C)CO)C[C@H](C)[C@@H](CN(C)C(=O)CCCN(C)C)OCCCC[C@H](C)O2	.	.	.	-	.	-
CC(C)c1cn(CC[C@@H]2CC[C@@H](NC(=O)Nc3cc(Cl)cc(Cl)c3)[C@H](CO)O2)nn1	-	-	.	-	.	-
CN(C)CC(=O)N1[C@@H](CO)[C@@H](c2ccccc2)C12CN(C(=O)C1CCCC1)C2	-	.	.	-	.	.
O=C(C[C@H]1C[C@H]2c3cc(NC(=O)Nc4ccccc4F)ccc3O[C@H]2[C@@H](CO)O1)NCC1CC1	-	-	.	-	.	-
CSc1nc2ccc(NS(=O)(=O)c3ccc(Br)s3)cc2s1	-	-	-	-44	-	-
COc1ccc(CN2CCNC(=O)C2CC(=O)NCCCn2nnc3ccccc32)cc1C (stereo unspecified)	-	-	-	-	-	60.9
C/C(=N/NC(=O)C1CC1(c1ccccc1)c1ccccc1)c1cccs1 (stereo unspecified)	-	-	-	-	-	57
O=C(c1cc([N+](=O)[O-])ccc1N1CCOCC1)N1CCN(c2ccc([N+](=O)[O-])cc2)CC1	-	-	-	-	36	-
C[C@H]1CN([C@@H](C)CO)S(=O)(=O)c2ccc(Br)cc2O[C@H]1CN(C)S(=O)(=O)c1ccc(F)cc1	-	-	.	-	.	63[16.7 µM]
C[C@H]1CN([C@@H](C)CO)C(=O)c2cc(C#Cc3ccccc3F)cnc2O[C@@H]1CN(C)C	-	.	.	-	.	-
Cc1ccc(N(CC(O)Cn2nc(C)cc2C)S(=O)(=O)c2ccc3ccccc3c2)cc1 (stereo unspecified)	-	-	-	-30.5	-	-
Cn1ncc2c(O/N=C(\N)c3ccc(C(F)(F)F)cc3)ncnc21	-	-	-	-17.0	-	-
Cc1noc(C)c1S(=O)(=O)N(C)C[C@@H]1OCCCC[C@H](C)Oc2ccc(NC(=O)Nc3ccc(C(F)(F)F)cc3)cc2C(=O)N([C@H](C)CO)C[C@H]1C	-	.	.	-	.	69.9[16.7 µM]
C[C@H](CO)N1C[C@H](C)[C@H](CN(C)C(=O)NC2CCCCC2)OCCCC[C@H](C)Oc2ccc(NS(=O)(=O)c3ccccc3)cc2C1=O	-	-	.	-	.	-
O=S(Cc1ccc(Br)cc1)Cc1nnc(SCc2ccc(Cl)cc2)n1-c1ccccc1 (stereo unspecified)	.	-	-	.	-	65
O=C(CN1C(=O)c2ccccc2S1(=O)=O)NCc1ccccc1Cl	-	-	-	-	-	-
Cc1ccc(/C=N\Nc2cn[nH]c(=O)c2Cl)cc1	.	-	-	.	-	-
O=C(Nc1cc(F)ccc1F)N1CCCCN2[C@H](CO)[C@H](c3ccc(-c4cccnc4)cc3)[C@@H]2C1	-	.	.	-	.	.
CO[C@@H]1CN(C)C(=O)c2cc(NC(=O)Nc3c(C)noc3C)ccc2OC[C@@H](C)N(C)C[C@H]1C	.	-	.	-	.	-
Brc1ccc2[nH]c3c(c2c1)CCC3	-	-	-	-15.7	-	-
COc1ccc(NC(=O)NCCCN2CCN(c3ccccc3F)CC2)cc1	-	-	-	-	-	-
